Measurements collected from several papers.
Lines come from different studies, so protocols differ.
Target: Serine/threonine-protein kinase D1 (PRKD1, Homo sapiens, UniProt Q15139)
One construct used (Q15139 1-912): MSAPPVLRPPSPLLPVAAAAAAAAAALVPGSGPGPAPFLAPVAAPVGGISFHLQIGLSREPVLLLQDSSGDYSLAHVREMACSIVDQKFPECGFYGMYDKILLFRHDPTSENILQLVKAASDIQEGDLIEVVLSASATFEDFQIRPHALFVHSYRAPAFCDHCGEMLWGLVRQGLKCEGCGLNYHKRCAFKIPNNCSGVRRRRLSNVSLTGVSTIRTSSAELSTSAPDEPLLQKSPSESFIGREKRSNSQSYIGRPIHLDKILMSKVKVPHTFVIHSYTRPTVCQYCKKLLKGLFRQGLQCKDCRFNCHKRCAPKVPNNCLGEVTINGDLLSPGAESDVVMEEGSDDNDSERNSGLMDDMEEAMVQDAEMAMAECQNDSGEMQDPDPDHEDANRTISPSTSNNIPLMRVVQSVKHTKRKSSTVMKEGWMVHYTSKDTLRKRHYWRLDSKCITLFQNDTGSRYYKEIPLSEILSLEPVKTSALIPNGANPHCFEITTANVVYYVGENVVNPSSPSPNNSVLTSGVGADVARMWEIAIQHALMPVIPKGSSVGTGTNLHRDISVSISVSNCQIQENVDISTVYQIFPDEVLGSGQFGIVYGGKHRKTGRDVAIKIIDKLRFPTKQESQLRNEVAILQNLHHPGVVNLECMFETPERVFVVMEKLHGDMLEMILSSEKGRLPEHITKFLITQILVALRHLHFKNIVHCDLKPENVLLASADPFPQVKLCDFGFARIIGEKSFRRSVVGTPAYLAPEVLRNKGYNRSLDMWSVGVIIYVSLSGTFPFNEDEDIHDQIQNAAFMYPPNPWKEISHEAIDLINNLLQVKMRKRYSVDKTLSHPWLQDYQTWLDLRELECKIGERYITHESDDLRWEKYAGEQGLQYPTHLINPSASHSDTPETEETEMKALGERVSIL

Structure (SMILES)	effect on	technique	tested at	remaining binding [%]
C[C@@]1(Cc2ccc(C#N)cc2)C(=O)N(c2cc(Cl)cc(Cl)c2)c2ncc(C(=O)NC3(c4nc(C5CCC5)no4)CC3)n21	cell-free assay	competition with immobilised ligand	1 µM	86
CNC(=O)[C@@H]1CC[C@@H](n2c(-c3ccc4cnccc4c3)nc3ccc(C(=O)NCc4cccc(C(N)=O)c4)cc32)C1	binding	competition with immobilised ligand	1 µM	100
CN(c1nccc(-c2cnn3ncccc23)n1)C1CC1	binding	–	1 µM	100
COc1ncc2cc3ccccc3nc2c1C#N	cell-free assay	competition with immobilised ligand	5 µM	87
COc1ccnn2ncc(-c3ccnc(N(C)C)n3)c12	binding	–	1 µM	100
CS(=O)(=O)N1CCCC(NC(=O)[C@H](CCC2CCCCC2)NC(=O)c2ccc(CNC(=O)c3cnc4ccccn34)cc2)C1 (stereo partly drawn)	cell-free assay	competition with immobilised ligand	0.1 µM	93
O=C(c1ccc(Nc2nccc(-c3cc4ccccc4s3)n2)cc1)N1CCC(N2CCCC2)CC1	binding	competition with immobilised ligand	1 µM	64
CN([C@@H]1CCc2c(CC(=O)O)c3cc(S(C)(=O)=O)ccc3n2C1)S(=O)(=O)c1ccc(F)cc1	cell-free assay	competition with immobilised ligand	1 µM	75
CN(CCCC(F)(F)F)c1nccc(-c2cnn3ncccc23)n1	binding	–	1 µM	95
c1cncc(-c2cccc(Nc3nccc(NC4CCCCC4)n3)c2)c1	binding	competition with immobilised ligand	10 µM	11
CN(C)c1nccc(-c2cnn3ncccc23)n1	binding	–	1 µM	57
O=S(=O)(NC1CCC(c2cc(F)ccc2F)(S(=O)(=O)c2ccc(Cl)cc2)CC1)C(F)(F)F (stereo not drawn)	cell-free assay	competition with immobilised ligand	1 µM	100
O=C(c1ccc(Nc2ncc(Cl)c(-c3ccc(Cl)s3)n2)cc1)N1CCC(N2CCCC2)CC1	binding	competition with immobilised ligand	1 µM	32
FC(F)(F)Oc1cccc(-c2cnc3ccc(-c4ccncc4)nn23)c1	cell-free assay	competition with immobilised ligand	5 µM	100
CC1=C(C#N)C(c2ccc3c(c2)c(NC(=O)c2ccccc2C)nn3C)C(C#N)=C(C)N1	cell-free assay	competition with immobilised ligand	1 µM	92
C=CC(=O)N1CCC(C(=O)NCC(=O)N2CCN(c3nc(-c4cnc(N)nc4C(F)F)nc(N4CCOCC4)n3)CC2)CC1	binding	competition with immobilised ligand	1 µM	90
Cc1cnn2ncc(-c3ccnc(N(C)C)n3)c2c1	binding	–	1 µM	95
COc1cnc(Nc2cccc(S(N)(=O)=O)c2)nc1N1CCN(c2ccccc2)CC1	binding	competition with immobilised ligand	1 µM	100
O=C(NCC1CCOCC1)c1n[nH]cc1NC(=O)c1c(F)cccc1F	binding	competition with immobilised ligand	1 µM	100
N[C@H]1CCN(c2nccc(-c3cnn4ncccc34)n2)C1	binding	–	1 µM	65
CO[C@@H](C)c1c(Nc2ccc([C@H](N(C)C(=O)C3CCS(=O)(=O)CC3)C(F)(F)F)cc2)cnc2cc(Cl)nn12	cell-free assay	competition with immobilised ligand	1 µM	100
